Most compounds without a hit are left out; they make up all but 2.3% or so of the library.
TRPC6 inh – mouse TRPC6 channel inhibition. Q61143. HEK293-TRPC6, membrane potential dye, ACh-evoked depolarization; hits give low values. B-score at 10 µM. 1.1% of 310,000 active. AID 2553;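 active means B-score under library mean minus 3 SD, initial fluorescence not abnormally high, positive integrated signal ratio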;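 further: B-score derived from integrated fluorescence ratio over the kinetic read; more negative B-score means stronger inhibition of depolarization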
TRPC4 agonist – opens the mouse TRPC4 cation channel | Q9QUQ5 | HEK293 TRPC4beta/mu-opioid, Fluo4 calcium fluorescence; hits give high values | B-score at 10 µM | 0.49% of 310,000 active | AID 2237;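 active means B-score above 5 SD of library B-scores, and initial fluorescence ratio not above library mean plus 5 SD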;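 further: positive B-score marks a calcium rise read as TRPC4 activation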
Target sequence (Q9QUQ5 whole entry, looked up): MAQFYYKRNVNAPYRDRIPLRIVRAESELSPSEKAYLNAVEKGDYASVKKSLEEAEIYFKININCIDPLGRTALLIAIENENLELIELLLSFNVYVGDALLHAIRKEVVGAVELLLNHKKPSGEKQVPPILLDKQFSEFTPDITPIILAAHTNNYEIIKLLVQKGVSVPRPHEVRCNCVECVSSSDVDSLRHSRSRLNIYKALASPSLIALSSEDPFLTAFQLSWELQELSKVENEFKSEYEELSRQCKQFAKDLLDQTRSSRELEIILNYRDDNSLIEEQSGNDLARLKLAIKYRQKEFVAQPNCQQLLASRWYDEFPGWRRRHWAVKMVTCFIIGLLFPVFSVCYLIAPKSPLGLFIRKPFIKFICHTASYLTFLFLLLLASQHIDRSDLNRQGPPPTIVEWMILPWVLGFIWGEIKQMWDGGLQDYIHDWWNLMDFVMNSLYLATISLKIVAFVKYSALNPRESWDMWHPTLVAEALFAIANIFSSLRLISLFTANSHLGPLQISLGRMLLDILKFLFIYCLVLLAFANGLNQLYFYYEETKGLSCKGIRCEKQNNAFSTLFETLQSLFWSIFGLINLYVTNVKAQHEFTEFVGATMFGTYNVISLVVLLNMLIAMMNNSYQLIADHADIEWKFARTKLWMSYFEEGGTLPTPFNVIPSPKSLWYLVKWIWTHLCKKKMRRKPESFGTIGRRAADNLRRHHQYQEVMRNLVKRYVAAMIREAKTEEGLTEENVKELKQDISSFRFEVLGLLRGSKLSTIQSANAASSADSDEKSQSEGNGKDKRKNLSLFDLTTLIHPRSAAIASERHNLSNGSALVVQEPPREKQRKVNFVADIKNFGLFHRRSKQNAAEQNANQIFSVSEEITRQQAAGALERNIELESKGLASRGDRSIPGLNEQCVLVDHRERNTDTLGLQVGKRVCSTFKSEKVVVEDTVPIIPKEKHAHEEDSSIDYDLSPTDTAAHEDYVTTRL
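Test system: HEK293 cells stably co-expressing mouse TRPC4beta and mu-opioid receptor | Schedule: Fluo4 dye loading 45 min at room temperature, 110 s recording | Measured by: Kinetic Fluo4 calcium fluorescence, 5 s baseline at 1 Hz | Evaluation: B score of integrated ratio | Controls: Buffer (low) and maximal DAMGO (high)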
TRPC6 act – mouse TRPC6 channel activation; Q61143; HEK293-TRPC6 membrane potential dye fluorescence; hits give high values; B-score at 10 µM; 0.13% of 310,000 active; AID 2550;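 active means B-score of the integrated fluorescence ratio above library mean plus 3 SD, and starting fluorescence ratio within library mean plus 5 SD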;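 further: higher score means more depolarization so channel activation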
TRPC4 potent – TRPC4 (mouse) allosteric potentiation | Q9QUQ5 | HEK293 TRPC4beta/mu-opioid, DAMGO EC20, Fluo-4 Ca2+ flux; hits give high values | B-score at 10 µM | 0.42% of 310,000 active | AID 2227;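 active means B-score of calcium response area above 5 SD of library B-scores, with initial fluorescence ratio within 5 SD of library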
TRPC4 inh – blocks the mouse TRPC4 cation channel | HEK293 TRPC4beta/mu-opioid, DAMGO-evoked Fluo4 calcium flux; hits give low values | B-score at 10 µM | Q9QUQ5 | 0.39% of 300,000 active;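 active means B-score over 3 SD under the library average, no early fluorescence shift, positive overall ratio signal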
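Material: HEK293 cells with stable TRPC4beta plus mu-opioid receptor expression; probe or stimulus: DAMGO in two steps, submaximal then maximal; technique: Fluo4 calcium fluorescence by kinetic imaging, 5 s 1 Hz baseline; measure: integrated fluorescence ratio relative to baseline, converted to per-well B score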
Each line names hits and unclear results; the compound was inactive in the other large screens.

CSCC(C)N1CCC(CO)(CCc2ccccc2)CC1 (stereo unspecified)	none
O=c1c2cc(N3CCOCC3)ccc2[nH]c(=S)n1CC1CCCO1 (stereo unspecified)	none
COc1cccc(OC)c1C(=O)NCCc1ccccc1	none
CCOC(=O)c1cc(-c2ccco2)nc2c1c(C)nn2-c1cccc(Cl)c1	none
Cc1cccnc1N1C(=O)c2ccc(C(=O)O)cc2C1=O	none
CCOC(=O)c1c(S(=O)(=O)NCC2CCN(Cc3cccc(F)c3)CC2)c(C)n(C)c1C	none
O=C(NCC1CCCO1)c1cccc(Oc2ccc([N+](=O)[O-])cc2Cl)c1 (stereo unspecified)	none
CCCCn1c(N)c(N(CCC(C)C)C(=O)CSc2nnc(Nc3ccccc3)s2)c(=O)[nH]c1=O	none
Cc1cc(C)nc(Nc2nc(=O)c3ccccc3s2)n1	TRPC4 potent 55
Cc1cccc[n+]1CC(=O)Nc1ccc([N+](=O)[O-])cc1Cl	none
CCN(CC)CCNc1nc(SC)nc2sc3c(c12)CCN(C)C3	none
CCOC(=O)C1CCCN(C2=NC(=O)/C(=C/c3ccc(OC)cc3OC)S2)C1 (stereo unspecified)	none
c1ccc(Cn2c(CN3CCCC3)nc3ccccc32)cc1	TRPC4 inh -7
CC(C)NC(=S)N1CCN(C/C=C/c2ccccc2)CC1	TRPC4 inh -6
CCc1ccc2nc3n[nH]c(N)c3cc2c1	TRPC4 agonist 68
Cc1ccc(C2N(c3ccc(Cl)c(Cl)c3)C(=O)C3CCCN32)o1 (stereo unspecified)	TRPC4 agonist 122, TRPC4 potent 15
O=C(/C=C/c1cccs1)N1CCC2(CC1)Oc1ccc(F)cc1C(=O)C21CC(c2ccccc2)=NO1 (stereo unspecified)	none
CCCCN(C)CCNC(=O)c1c[nH]c2ccc(S(=O)(=O)N(CC)CC)cc2c1=O	TRPC4 potent 20
NS(=O)(=O)c1ccc(CCNC(=O)Cc2c[nH]c3ccccc23)cc1	none
CC1(c2ccc(OC(F)F)cc2)NC(=O)N(CC(=O)Nc2ccccc2)C1=O (stereo unspecified)	TRPC4 agonist 68
O=C(CNC(=S)N(Cc1ccccc1F)C1CCCCC1)NC1CC1	none
COC(=O)c1sccc1NC(=O)CSc1ccccc1N	none
Cc1cc(Br)ccc1OCCn1ccnc1	TRPC4 agonist 116
Cc1ccc(-c2cn(-c3ccccc3)c(SCC(N)=O)n2)cc1C	TRPC4 potent 21
Brc1ccc(OCc2ccccc2)c(CNCc2ccncc2)c1	TRPC4 inh -5
O=C(NN1C(=O)C2C3c4ccccc4C(c4ccccc43)C2C1=O)c1ccccc1 (stereo unspecified)	none
N#Cc1ccccc1NC(=O)CNc1ccccc1N1CCCCC1	none
C[N+]1(C)CCC(=C2c3ccccc3CC(=O)c3sccc32)CC1	TRPC6 inh -6.38
CCCCN(CC)CCNC(=O)c1cc2c(=O)[nH]c3ccccc3c2s1	TRPC4 agonist 48
CCCN(c1nc(C)cc(OC)n1)S(=O)(=O)c1ccccc1	TRPC4 inh -5
O=C(CSc1nnc(-c2ccc(Cl)cc2Cl)n1C1CCCCC1)NC1CCS(=O)(=O)C1 (stereo unspecified)	TRPC4 inh -6
Cc1ccc(C)c(-n2cc(CNCCCn3cccn3)c(-c3ccccc3)n2)c1	TRPC4 agonist 205
Cc1cc(C)n(CC(=O)NC2CCCN(Cc3ccc(Cl)cc3)C2)n1 (stereo unspecified)	TRPC4 agonist 50
CC(C)OCC(O)CN1CCN(CCN2C(=O)c3cccc4cccc(c34)C2=O)CC1 (stereo unspecified)	none
CC1CCCC(C)N1C(=O)CSc1nnnn1-c1cccc2c1CCCC2 (stereo unspecified)	none
CCCCCN1C2=NCCN2c2ccccc21	TRPC4 inh -6
CCn1cc(CNCc2cn(-c3ccccc3C)nc2-c2ccc(OC)c(F)c2)cn1	TRPC4 agonist 129
CC(=O)Nc1ccccc1OCC(=O)c1cc(C)n(Cc2cccs2)c1C	TRPC4 agonist 72
Cc1ccc(C)c(CN2CCC(CNC(=O)Nc3ccc(Cl)cc3)CC2)c1	TRPC4 potent 14
CCOC(=O)/C(O)=C(\C#N)c1nc2ccccc2[nH]1	none
Clc1ccc(OCCn2ccnc2)cc1Cl	TRPC4 agonist 57, TRPC4 potent 14
C/C(=N\NC(=O)c1c[nH]c2ccccc12)c1ccccn1	none
CCOC(=O)N1CCN(Cc2nc(-c3ccc(OC)cc3)no2)CC1	none
O=[N+]([O-])c1ccc(CN2CCN(Cc3c[nH]c4ccccc34)CC2)cc1	TRPC4 inh -6
O=C(c1ccco1)N1CCN(C/C=C/c2ccccc2)CC1	TRPC4 inh -5
CCN1CCN(c2cc(N3CCN(C(=O)c4ccco4)CC3)c3c4c(onc24)-c2ccccc2C3=O)CC1	TRPC6 inh -5.88
NC(=O)C(c1ccccc1)C1CCCC1 (stereo unspecified)	none
Cc1ccc2[nH]c(C(=O)NCCN3CCCC3)cc2c1	TRPC4 agonist 56
CCOC(=O)C1(CCOC)CCN(C(C)CCc2ccc(OC)cc2)CC1 (stereo unspecified)	TRPC4 inh -7
Cc1cc(NC(=O)CSCC(=O)OC(C)C(=O)c2cc(C)c(C)cc2C)no1 (stereo unspecified)	TRPC4 inh -6
O=C(Nc1cccc(Cl)c1)NC1CCN(C2CCCCC2)C1 (stereo unspecified)	TRPC4 agonist 46
COc1ccc(NC(=O)CC2Nc3cccc4cccc(c34)NC2=O)cc1 (stereo unspecified)	none
CCOc1ccc(Nc2nc(N)c3ccccc3n2)cc1	none
COC(=O)CCCCCN1C(=O)/C(=C\c2ccncc2)SC1=S	TRPC4 potent 10
CCOc1ccc(NC(=O)c2c(NC(=O)CNCCN3CCOCC3)sc3c2CCC3)cc1	TRPC6 inh -5.73
CC(C(=O)Nc1cc([N+](=O)[O-])ccc1Cl)N1CCN(c2ccccc2)CC1 (stereo unspecified)	none
CC(C)(C)c1ccc(C(=O)Nc2ccc(C(=O)N3CCCC3)cc2)cc1	none
S=C(NC1CCCCC1)N1CCN(C/C=C/c2ccccc2)CC1	none
O=C(Nc1cc([N+](=O)[O-])ccc1N1CCCC1)c1ccccc1	none
Cc1[nH]c2ccccc2c1C(c1ccncc1)N1CCN(c2ccccc2F)CC1 (stereo unspecified)	none
CCCCCCCCCCOC(=O)Cn1c(COc2ccccc2C)[n+](C)c2ccccc21	TRPC4 inh -6
CCOc1cc(/C=N/N=C2/NC(=O)C(CC(=O)O)S2)ccc1OCc1ccc(Cl)cc1Cl (stereo unspecified)	none
O=C1Nc2ccccc2C12Nc1ccccc1-c1nc3ccccc3n12 (stereo unspecified)	none
COc1cc(C2N(c3cccc(Cl)c3)C(=O)C3CCCN32)cc(OC)c1OC (stereo unspecified)	TRPC4 potent 14
CCc1cc(C(=O)NCCN(C)C)cs1	TRPC4 agonist 78
COc1ccc(C(Nc2cccc([N+](=O)[O-])c2)P(=O)(OC(C)C)OC(C)C)cc1 (stereo unspecified)	none
CCOC(=O)CNC(=O)CSc1ncnc2c1cnn2Cc1ccccc1	none
Cc1cc(NC(=O)CSCC(=O)OC(C)C(=O)N(C)Cc2ccccc2)no1 (stereo unspecified)	none

Assay outcomes: PubChem BioAssay, Johns Hopkins Ion Channel Center
